How the values were obtained:
Androgen receptor = biological target: T1, Androgen receptor (Rattus norvegicus, UniProt P15207); experiment: Binding affinity to rat AR
T1 sequence (P15207 whole entry): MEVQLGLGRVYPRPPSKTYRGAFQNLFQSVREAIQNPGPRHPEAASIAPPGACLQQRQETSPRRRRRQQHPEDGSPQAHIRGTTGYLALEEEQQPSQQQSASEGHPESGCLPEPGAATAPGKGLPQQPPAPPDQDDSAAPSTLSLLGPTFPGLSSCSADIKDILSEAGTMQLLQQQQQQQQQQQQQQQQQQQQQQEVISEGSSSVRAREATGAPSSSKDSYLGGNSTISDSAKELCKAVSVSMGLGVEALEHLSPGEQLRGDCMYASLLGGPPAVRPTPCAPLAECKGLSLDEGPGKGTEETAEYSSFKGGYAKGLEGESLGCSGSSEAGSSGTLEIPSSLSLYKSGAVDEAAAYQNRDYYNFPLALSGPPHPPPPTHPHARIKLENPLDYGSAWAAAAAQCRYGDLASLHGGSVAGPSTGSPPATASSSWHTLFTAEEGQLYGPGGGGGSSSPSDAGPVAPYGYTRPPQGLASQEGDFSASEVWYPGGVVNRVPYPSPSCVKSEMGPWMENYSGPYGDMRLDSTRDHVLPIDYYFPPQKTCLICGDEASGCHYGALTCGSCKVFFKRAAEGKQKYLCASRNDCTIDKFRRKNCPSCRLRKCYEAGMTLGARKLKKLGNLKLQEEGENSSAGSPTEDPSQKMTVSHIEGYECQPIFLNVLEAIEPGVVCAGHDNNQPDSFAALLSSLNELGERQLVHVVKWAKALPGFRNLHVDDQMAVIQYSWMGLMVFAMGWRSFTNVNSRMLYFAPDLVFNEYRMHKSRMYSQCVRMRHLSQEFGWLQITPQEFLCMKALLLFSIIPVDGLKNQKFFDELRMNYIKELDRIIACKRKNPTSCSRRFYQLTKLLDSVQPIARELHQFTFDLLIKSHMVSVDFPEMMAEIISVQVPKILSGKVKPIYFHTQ

Liver = experiment: Biodistribution in liver of iv dosed testis-intact Sprague-Dawley rat after 18 hrs block; type: ADME, organism-based; details: in vivo
Summary of the method: (§1)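 76Br-tracer in 10% ethanol-saline, given iv by tail vein to mature male Sprague-Dawley rats (250 g) castrated 7 days before. Doses were 4 µCi/animal (1 h) and 7 µCi/animal (18 h). Block group used testes-intact rats, with the AR saturated by endogenous androgen. Five animals per group. Tissues were excised, weighed, saline-washed, blotted and counted. %ID/g was taken against injected-dose standards.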

Blood [1] = experiment: Biodistribution in blood of iv dosed testis-intact Sprague-Dawley rat after 18 hrs block; type: ADME, organism-based; details: in vivo; summary of the method: as §1
Prostate gland [2] = experiment: Biodistribution in prostate of iv dosed testis-intact Sprague-Dawley rat after 1 hr block; type: ADME, organism-based; details: in vivo; summary of the method: as §1
Kidney [3] = experiment: Biodistribution in kidney of iv dosed testis-intact Sprague-Dawley rat after 18 hrs block; type: ADME, organism-based; details: in vivo; summary of the method: as §1
Muscle tissue [4] = experiment: Biodistribution in muscle of iv dosed testis-intact Sprague-Dawley rat after 1 hr block; type: ADME, organism-based; details: in vivo; summary of the method: as §1
[5] = Biodistribution in bone of iv dosed Sprague-Dawley rat after 1 hr; type: ADME, organism-based, Bone element; details: read-out: Drug uptake; summary of the method: as §1
[6] = Biodistribution in muscle of iv dosed Sprague-Dawley rat after 18 hrs; type: ADME, organism-based, Muscle tissue; details: read-out: Drug uptake; summary of the method: as §1
[7] = Biodistribution in liver of iv dosed Sprague-Dawley rat after 18 hrs; type: ADME, organism-based; details: read-out: Drug uptake; summary of the method: as §1
[8] = Biodistribution in tumor of iv dosed CWR22 tumor bearing mouse after 30 min; type: ADME, organism-based; details: human, read-out: Drug uptake
Summary of the method: (§2)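 Mature male mice (25 g) bearing flank CWR22 prostate tumors received DES (0.2 mg in 0.1 mL sesame oil, sc) 24 and 3 h before the tracer. 76Br-tracer, 6 µCi/animal in 10% ethanol-saline, was given iv by tail vein. Mice were killed at 30 or 90 min. Block set was co-injected with 8 µg 17α-methyltestosterone. Five animals per point. Results are %ID/g.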

[9] = Biodistribution in tumor of iv dosed CWR22 tumor bearing mouse with 17alpha-methyltestosterone-induced androgen block after 90 min; type: ADME, organism-based; details: human, in vivo, 1.5 h; summary of the method: as §2
[10] = Biodistribution in liver of iv dosed CWR22 tumor bearing mouse after 30 min; type: ADME, organism-based; details: human, read-out: Drug uptake; summary of the method: as §2
[11] = Biodistribution in kidney of iv dosed CWR22 tumor bearing mouse after 30 min; type: ADME, organism-based; details: human, read-out: Drug uptake; summary of the method: as §2
[12] = Biodistribution in muscle of iv dosed CWR22 tumor bearing mouse after 30 min; type: ADME, organism-based, Muscle tissue; details: human, read-out: Drug uptake; summary of the method: as §2
[13] = Biodistribution in kidney of iv dosed Sprague-Dawley rat after 18 hrs; type: ADME, organism-based; details: read-out: Drug uptake; summary of the method: as §1
[14] = Biodistribution in kidney of iv dosed Sprague-Dawley rat after 1 hr; type: ADME, organism-based; details: read-out: Drug uptake; summary of the method: as §1
[15] = Biodistribution in blood of iv dosed CWR22 tumor bearing mouse with 17alpha-methyltestosterone-induced androgen block after 90 min; type: ADME, organism-based; details: human, read-out: Drug uptake; summary of the method: as §2
[16] = Biodistribution in liver of iv dosed CWR22 tumor bearing mouse after 60 min; type: ADME, organism-based; details: human, read-out: Drug uptake
[17] = Biodistribution in muscle of iv dosed Sprague-Dawley rat after 1 hr; type: ADME, organism-based, Muscle tissue; details: read-out: Drug uptake; summary of the method: as §1
[18] = Ratio of drug uptake in prostate to blood in iv dosed Sprague-Dawley rat after 1 hr; type: ADME, organism-based, Prostate gland
Summary of the method: (§3)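 Castrated male Sprague-Dawley rats were dosed iv (tail vein) with 4 µCi 76Br-tracer in 10% ethanol-saline and killed at 1 h, five per group. Tissues were weighed and counted and %ID/g calculated against dose standards. Ratios are prostate %ID/g over blood or muscle %ID/g.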

[19] = Biodistribution in liver of iv dosed Sprague-Dawley rat after 1 hr; type: ADME, organism-based; details: read-out: Drug uptake; summary of the method: as §1
[20] = Biodistribution in blood of iv dosed Sprague-Dawley rat after 1 hr; type: ADME, organism-based; details: read-out: Drug uptake; summary of the method: as §1
Kidney [21] = experiment: Biodistribution in kidney of iv dosed testis-intact Sprague-Dawley rat after 1 hr block; type: ADME, organism-based; details: in vivo; summary of the method: as §1
Bone [22] = experiment: Biodistribution in bone of iv dosed testis-intact Sprague-Dawley rat after 18 hrs block; type: ADME, organism-based, Bone element; details: in vivo; summary of the method: as §1
[23] = Biodistribution in kidney of iv dosed CWR22 tumor bearing mouse with 17alpha-methyltestosterone-induced androgen block after 90 min; type: ADME, organism-based; details: human, in vivo, 1.5 h; summary of the method: as §2
[24] = Biodistribution in kidney of iv dosed CWR22 tumor bearing mouse after 60 min; type: ADME, organism-based; details: human, read-out: Drug uptake
[25] = Biodistribution in blood of iv dosed CWR22 tumor bearing mouse after 60 min; type: ADME, organism-based; details: human, in vivo, 1 h
[26] = Biodistribution in prostate of iv dosed CWR22 tumor bearing mouse after 30 min; type: ADME, organism-based, Prostate gland; details: human, read-out: Drug uptake; summary of the method: as §2
[27] = Biodistribution in blood of iv dosed CWR22 tumor bearing mouse after 30 min; type: ADME, organism-based; details: human, read-out: Drug uptake; summary of the method: as §2
[28] = Biodistribution in prostate of iv dosed Sprague-Dawley rat after 18 hrs; type: ADME, organism-based, Prostate gland; details: read-out: Drug uptake; summary of the method: as §1
[29] = Biodistribution in liver of iv dosed CWR22 tumor bearing mouse with 17alpha-methyltestosterone-induced androgen block after 90 min; type: ADME, organism-based; details: human, in vivo, 1.5 h; summary of the method: as §2
Muscle tissue [30] = experiment: Biodistribution in muscle of iv dosed testis-intact Sprague-Dawley rat after 18 hrs block; type: ADME, organism-based; details: in vivo; summary of the method: as §1
[31] = Biodistribution in tumor of iv dosed CWR22 tumor bearing mouse after 60 min; type: ADME, organism-based; details: human, read-out: Drug uptake
Bone [32] = experiment: Biodistribution in bone of iv dosed testis-intact Sprague-Dawley rat after 1 hr block; type: ADME, organism-based, Bone element; details: in vivo; summary of the method: as §1
[33] = Biodistribution in prostate of iv dosed CWR22 tumor bearing mouse after 60 min; type: ADME, organism-based, Prostate gland; details: human, read-out: Drug uptake
[34] = Biodistribution in prostate of iv dosed Sprague-Dawley rat after 1 hr; type: ADME, organism-based, Prostate gland; details: read-out: Drug uptake; summary of the method: as §1
[35] = Biodistribution in bone of iv dosed Sprague-Dawley rat after 18 hrs; type: ADME, organism-based, Bone element; details: read-out: Drug uptake; summary of the method: as §1
[36] = Biodistribution in muscle of iv dosed CWR22 tumor bearing mouse with 17alpha-methyltestosterone-induced androgen block after 90 min; type: ADME, organism-based; details: human, read-out: Drug uptake; summary of the method: as §2
[37] = Biodistribution in muscle of iv dosed CWR22 tumor bearing mouse after 60 min; type: ADME, organism-based, Muscle tissue; details: human, read-out: Drug uptake
[38] = Biodistribution in blood of iv dosed Sprague-Dawley rat after 18 hrs; type: ADME, organism-based; details: read-out: Drug uptake; summary of the method: as §1
[39] = Ratio of drug uptake in prostate to muscle in iv dosed Sprague-Dawley rat after 1 hr; type: ADME, organism-based, Prostate gland; details: in vivo; summary of the method: as §3
[40] = Biodistribution in liver of iv dosed testis-intact Sprague-Dawley rat after 1 hr block; type: ADME, organism-based; details: male, read-out: Drug uptake; summary of the method: as §1
Prostate gland [41] = experiment: Biodistribution in prostate of iv dosed testis-intact Sprague-Dawley rat after 18 hrs block; type: ADME, organism-based; details: in vivo; summary of the method: as §1
[42] = Biodistribution in prostate of iv dosed CWR22 tumor bearing mouse with 17alpha-methyltestosterone-induced androgen block after 90 min; type: ADME, organism-based, Prostate gland; details: human, read-out: Drug uptake; summary of the method: as §2
Blood [43] = experiment: Biodistribution in blood of iv dosed testis-intact Sprague-Dawley rat after 1 hr block; type: ADME, organism-based; details: in vivo; summary of the method: as §1

## CC(O)(CS(=O)(=O)c1ccc(Br)cc1)C(=O)Nc1ccc(C#N)c(C(F)(F)F)c1 (stereo not given)
Androgen receptor
  Kd: 110 nM

## CC(O)(CS(=O)(=O)c1ccc([76Br])cc1)C(=O)Nc1ccc(C#N)c(C(F)(F)F)c1 (stereo not given)
Liver
  Drug uptake: 0.36 % ID/g
Blood [1]
  Drug uptake: 0.29 % ID/g
Prostate gland [2]
  Drug uptake: 0.68 % ID/g
Kidney [3]
  Drug uptake: 0.26 % ID/g
Muscle tissue [4]
  Drug uptake: 0.38 % ID/g
[5]
  tissue uptake at 1 h: 0.28 %ID/g
[6]
  tissue uptake at 18 h: 0.15 %ID/g
[7]
  tissue uptake at 18 h: 0.56 %ID/g
[8]
  tissue uptake at 0.5 h: 2.5 %ID/g
[9]
  Drug uptake: 4.5 % ID/g
[10]
  tissue uptake at 0.5 h: 15 %ID/g
[11]
  tissue uptake at 0.5 h: 7.2 %ID/g
[12]
  tissue uptake at 0.5 h: 2.5 %ID/g
[13]
  tissue uptake at 18 h: 0.36 %ID/g
[14]
  tissue uptake at 1 h: 1 %ID/g
[15]
  tissue uptake at 1.5 h: 3 %ID/g
[16]
  tissue uptake at 1 h: 18 %ID/g
[17]
  tissue uptake at 1 h: 0.34 %ID/g
[18]
  Kp at 1 h: 1.8
[19]
  tissue uptake at 1 h: 2.1 %ID/g
[20]
  tissue uptake at 1 h: 0.56 %ID/g
Kidney [21]
  Drug uptake: 1 % ID/g
Bone [22]
  Drug uptake: 0.12 % ID/g
[23]
  Drug uptake: 7.6 % ID/g
[24]
  tissue uptake at 1 h: 7.8 %ID/g
[25]
  Drug uptake: 3.5 % ID/g
[26]
  tissue uptake at 0.5 h: 2.2 %ID/g
[27]
  tissue uptake at 0.5 h: 2.7 %ID/g
[28]
  tissue uptake at 18 h: 0.27 %ID/g
[29]
  Drug uptake: 14 % ID/g
Muscle tissue [30]
  Drug uptake: 0.11 % ID/g
[31]
  tissue uptake at 1 h: 3.8 %ID/g
Bone [32]
  Drug uptake: 0.31 % ID/g
[33]
  tissue uptake at 1 h: 2.8 %ID/g
[34]
  tissue uptake at 1 h: 1 %ID/g
[35]
  tissue uptake at 18 h: 0.13 %ID/g
[36]
  tissue uptake at 1.5 h: 2.8 %ID/g
[37]
  tissue uptake at 1 h: 2.9 %ID/g
[38]
  tissue uptake at 18 h: 0.34 %ID/g
[39]
  Ratio: 2.9
[40]
  tissue uptake at 1 h: 2.5 %ID/g
Prostate gland [41]
  Drug uptake: 0.22 % ID/g
[42]
  tissue uptake at 1.5 h: 3.4 %ID/g
Blood [43]
  Drug uptake: 0.62 % ID/g

Reference: ChEMBL document CHEMBL1142964, “Synthesis and biological evaluation of [18F]bicalutamide, 4-[76Br]bromobicalutamide, and 4-[76Br]bromo-thiobicalutamide as non-steroidal androgens for prostate cancer imaging” (J Med Chem, 2007)
